# Rows were chosen to be rich in hits. Some 5.2% of all compounds tested hit in one or more screens of this group.
# NS3 helicase inh: HCV NS3 helicase inhibition | AID 1800 | NS3 helicase DNA unwinding, Cy5 molecular beacon fluorescence | inhibition, % at 10.9 µM | hit rate 0.56% among 290,000;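 active = inhibition above the mean of all tested compounds plus 3 SD, set per campaign, cut at about 35% in these data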;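 also: 0% = DMSO wells and 100% = thioflavine S control wells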
#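 Test system: hepatitis C virus NS3 helicase domain fragment enzyme. Also added: annealed dual-labelled DNA beacon duplex, ATP-started. Timing: 60 min unwinding reaction at 25 °C after ATP addition. Technique: Cy5 fluorescence. Measure: % inhibition of unwinding.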
# HCV core dimer: HCV core protein dimerization inhibition; TR-FRET GST/Flag-core106 dimerization, 1536-well; inhibition, % at 5 µM; hit rate 0.33% among 300,000;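 active = inhibition above the mean of all tested compounds plus 3 SD, set per screening campaign, cut at about 45% in these data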
#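 assay system = GST-tagged and Flag-tagged HCV core protein residues 1-106 | controls = unlabelled core106 and no-GST-core106 wells | incubation = compound-protein-antibody incubation 4 h at 22.5 °C | probe or stimulus = Eu donor and XL665 acceptor anti-tag antibodies | read-out = % inhibition based on acceptor/donor emission ratio | signal = TR-FRET 671 and 617 nm emission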
# M18AAP inhibitor: PfM18AAP enzyme inhibition | hit rate 1.2% among 290,000 | inhibition, % at 7.35 µM | recombinant PfM18AAP, H-Glu-NHMec fluorogenic cleavage;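 active = inhibition above the campaign mean inhibition over all tested compounds plus 3 SD, cut at about 28% in these data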;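 also: 0% = plate median of test compound wells and 100% = 2 mM ZnCl2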
# ZTA counter: blocks Epstein-Barr virus ZTA, an EBNA-1 counter-screen. P03206. ZTA-DNA binding, fluorescence polarization. inhibition, % at 11 µM. hit rate 0.15% among 320,000; in the data active = inhibition above about 33%
# Target sequence (P03206 whole entry, looked up): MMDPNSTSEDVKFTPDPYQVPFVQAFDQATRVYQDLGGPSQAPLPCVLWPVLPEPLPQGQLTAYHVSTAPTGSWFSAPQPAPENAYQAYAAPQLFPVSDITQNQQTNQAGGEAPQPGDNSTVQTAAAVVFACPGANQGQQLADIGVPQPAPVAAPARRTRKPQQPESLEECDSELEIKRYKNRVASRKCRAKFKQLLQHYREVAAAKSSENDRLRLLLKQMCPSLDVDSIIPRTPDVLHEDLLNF
# EBNA-1 inh: blocks EBNA-1 binding to DNA. inhibition, % at 14.8 µM. AID 1950. hit rate 0.34% among 300,000. EBNA-1 DNA binding, fluorescence polarization; in the data active = inhibition above about 28%
# ALR H2O2 inh: blocks human ALR sulfhydryl oxidase activity. AID 485317. hit rate 3.8% among 290,000. inhibition, % (test concentration not listed). purified ALR, DTT oxidation, H2O2 HRP-luminol luminescence. P55789;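 active = mean replicate inhibition above about 79%, with every replicate also reaching it, limit read from the data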
# Target sequence (P55789 whole entry, looked up): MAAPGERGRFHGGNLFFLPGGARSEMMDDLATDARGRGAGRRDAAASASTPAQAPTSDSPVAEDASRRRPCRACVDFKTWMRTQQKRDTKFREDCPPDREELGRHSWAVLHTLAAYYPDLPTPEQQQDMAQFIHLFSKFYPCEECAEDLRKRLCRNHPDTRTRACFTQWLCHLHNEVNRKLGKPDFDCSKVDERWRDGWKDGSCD
# Active calls of the source: *; x = no result given.
SMILES,NS3 helicase inh,HCV core dimer,M18AAP inhibitor,ZTA counter,EBNA-1 inh,ALR H2O2 inh
CCCCCOc1ccc(Br)cc1CSC(=N)N,-63.1,x,1.9,x,x,x
S=c1nc(Cc2ccc(Cl)cc2)[nH]c2ccccc12,-2.0,53.8*,5.6,-3.0,9.1,-16.3
CCn1cc(C(=O)O)c(=O)c2cc(F)c(N3CCN(C(=S)NC(=O)c4ccc(F)cc4)CC3)cc21,-4.9,-1.1,2.4,4.5,1.2,0.8
Cc1nc2ccc(N)cc2s1,-3.8,-2.2,0.9,-18.8,8.7,98.8*
COC(=O)/C=C/c1ccc2c(c1)OCO2,5.4,-0.3,-2.7,6.0,1.3,-3.3
NS(=O)(=O)c1ccc(Nc2nc(-c3ccc(F)cc3)cs2)cc1,-19.5,5.5,6.3,-8.4,-6.3,46.2
Nc1ccc(Oc2ncccn2)cc1,-7.4,-10.6,28.3*,1.0,-5.3,18.4
Brc1ccccc1/C=N/Nc1ccccn1,1.8,1.7,3.1,16.1,5.2,x
Cc1occc1C(=O)N1CCCC(Nc2ccc(C(C)C)cc2)C1 (stereo not drawn),-3.6,2.5,8.2,3.5,12.7,98.7*
COc1ccc(NC(=O)CSCc2ccccc2C)cc1,-4.0,-1.4,-1.1,12.9,-11.5,84.0*
O=C(COC(=O)/C=C/c1ccc([N+](=O)[O-])cc1)NCC1CCCO1 (stereo not drawn),-8.8,-1.6,-6.7,5.3,-3.1,94.7*
O=C(O)c1ccccc1NC(=S)NC(=O)c1cccc2ccccc12,3.2,2.0,1.1,-0.1,-8.9,97.9*
COc1ccc(N2CCN(CCCNC(=O)CCC(=O)N3CCOc4ccc(Cl)cc43)CC2)cc1,-23.7,0.9,-0.4,-2.4,2.0,98.8*
Cc1ccccc1C1C(C#N)=C2NC(=O)c3c(sc4c3CCCCC4)N2C2=C1C(=O)CC(C)(C)C2 (stereo not drawn),21.9,11.5,5.2,9.7,2.2,-13.5
CCOc1cc(/C=C(\C#N)C(=O)NCc2cccnc2)ccc1O,4.3,-2.4,-4.1,7.8,14.5,88.1*
OCCCNC(=S)Nc1ccc(Nc2ccccc2)cc1,-1.9,-12.8,-0.4,4.4,-13.5,99.1*
CCOC(=O)c1ccc(OCC2NCCc3cc(OC)c(OC)cc32)cc1 (stereo not drawn),-7.4,-9.2,4.7,0.8,-4.2,0.0
COc1ccc(N2CCN(C(=O)NC3CCCCC3)CC2)cc1,1.1,-11.1,2.5,3.8,-10.9,80.8*
Cc1cccc(NC(=O)CSc2nc(=O)n(CCCN3CCOCC3)c3c2CCCC3)c1,x,0.5,x,-4.1,-4.5,97.6*
COc1ccc(NC(=O)c2ccccc2NS(=O)(=O)c2ccc(C)cc2)c([N+](=O)[O-])c1,-2.3,12.5,2.4,2.6,9.9,-5.3
Cc1cc(=O)oc2cc(OCC(=O)c3ccc4c(c3)NC(=O)CO4)ccc12,2.5,63.2*,-0.2,15.7,17.9,-3.7
COc1ccc(NC(=O)Cn2ncc(Cl)c(Cl)c2=O)cc1S(=O)(=O)N1CCOCC1,35.3,50.0*,0.4,3.9,9.5,x
CCOC(=O)N1CCN(C(=O)CSCC(=O)Nc2nc(-c3ccc(OC)cc3)cs2)CC1,-2.4,3.4,-1.2,-8.8,10.3,98.6*
Cc1cccc(CSC2=NCCN2C(=O)c2ccco2)c1,-8.7,2.4,1.7,3.6,0.7,96.5*
O=C(CN1CCN(S(=O)(=O)c2ccc(Cl)cc2)CC1)Nc1ccc(N2CCOCC2)cc1,1.5,5.1,3.4,-0.7,9.2,-2.8
SMILES,NS3 helicase inh,HCV core dimer,M18AAP inhibitor,ZTA counter,EBNA-1 inh,ALR H2O2 inh
COc1cccc(OC)c1-c1nn2c(-c3ccco3)nnc2s1,9.9,2.5,6.0,7.5,-13.1,-4.4
O=S(=O)(Nc1ccc(O)c(NS(=O)(=O)c2ccccc2)c1)c1ccccc1,-6.1,-2.7,68.3*,-0.3,1.2,86.7*
OCCN1CCN(c2nc(NCc3ccco3)c3ccccc3n2)CC1,0.1,-2.8,-0.5,-6.5,-6.0,-1.1
CC1=C(C(=O)Nc2ccccc2C(=O)NCCCOC(C)C)SCCO1,-2.3,7.9,-5.9,4.1,-0.8,-3.4
Cc1ccc(C(=O)Nc2ccc(O)cc2C(=O)O)cc1C,1.9,3.5,5.7,12.9,3.3,97.7*
CC1Cc2nc(SCC(=O)Nc3ccc(F)cc3F)n(C)c(=O)c2S1 (stereo not drawn),0.6,2.9,5.7,7.9,2.7,98.5*
COc1ccc2sc(-c3ccc(SC)cc3)c(/C=C/c3ccc(OC)c(OC)c3)c2c1,x,x,x,x,x,-0.3
COc1ccc(S(=O)(=O)N2CCCOC2CNC(=O)C(=O)NCCc2ccco2)cc1 (stereo not drawn),18.1,8.0,-3.6,-4.9,-6.2,-6.4
Cc1nnc(NC(=O)c2ccc(S(=O)(=O)N3CC(C)CC(C)C3)cc2)o1 (stereo not drawn),0.1,-2.8,5.8,10.5,16.3,2.4
CC1CN(C(=O)c2ccc(-c3cccc(C(F)(F)F)c3)o2)CC(C)O1 (stereo not drawn),x,0.7,x,-4.3,-2.3,2.5
CCC1C(=O)N=C(SCC(=O)NC2CCCCC2)NC1=O (stereo not drawn),-17.5,8.4,-10.1,4.4,-4.2,57.0
CCc1cc(C(=O)N=Nc2c(O)[nH]c3ccc([N+](=O)[O-])cc23)c2ccccc2n1,18.4,58.0*,4.9,-4.1,7.7,x
COc1ccc(OC(=O)c2ccncc2)cc1,-0.8,-5.8,11.1,-5.3,-5.2,0.9
CC(C)[C@H](NC(=O)c1ccccc1)C(=O)OCC(=O)c1ccccc1F,2.6,-0.5,-7.2,5.8,-1.3,88.4*
Cc1occc1-c1n[nH]c(=S)n1-c1ccccc1,5.7,-11.2,17.4,-19.0,1.0,94.3*
C=CCOc1ccc(/C=C/C(=O)OCC(=O)NCc2ccco2)cc1,x,-1.5,x,9.6,-1.1,58.1
Cc1ccc2nc3sc(C(=O)NCc4ccco4)c(N)c3cc2c1,11.6,52.9*,12.9,-9.7,-5.6,8.3
C=CCNC(=O)c1onc(CSc2cc(C)ccc2C)c1C(=O)O,7.2,-1.9,-6.6,-2.7,-3.7,85.7*
CC(NS(=O)(=O)c1c(N)n(C)c(=O)n(C)c1=O)c1ccccc1 (stereo not drawn),-1.3,-1.5,-17.8,17.3,1.9,-2.2
Cc1cc(C)c(S(=O)(=O)/N=C2/C=C(Sc3ncn[nH]3)C(=O)c3ccccc32)cc1C,17.8,-10.7,39.9*,31.5,-11.8,-68.2
Cc1cccc(C)c1NC(=O)c1nc(S(=O)(=O)Cc2ccccc2)ncc1Cl,-5.6,9.9,-68.5,-11.1,-2.2,97.2*
